In experiment [1] the test system is LNCaP. The experiment is described as follows: Antiproliferative activity against human LNCAP cells after 24 hrs by MTT assay. It is filed as functional, cell-based. An outline of the steps: (§1)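 LNCaP cells were grown in RPMI 1640 with 10% heat-inactivated FBS, penicillin/streptomycin, HEPES, 1 mM pyruvate and 2.5 g/L glucose. PC3 cells were grown in RPMI 1640 with 10% FBS and penicillin/streptomycin, at 37 °C in 5% CO₂. Cells were seeded at 4 × 10⁴ per well and left to adhere overnight. Compounds were diluted 1:1000 from DMSO stocks, with a 0.1% DMSO vehicle, and incubated 24–96 h without medium change. MTT was added for 4 h, the formazan dissolved in DMSO, and A570 read. Runs were in quadruplicate; ED50 was taken from dose-effect curves against vehicle.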
In general terms: Tetrazolium dyes change colour on reduction, which living cells bring about.

Experiment [2] is described as follows: Displacement of [3H]DTG from sigma 2 receptor in guinea pig brain membrane after 120 mins by liquid scintillation counting. It is filed as cell membranes, Cavia porcellus. The procedure, abridged: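 Guinea pig membranes were incubated 120 min at room temperature with 3 nM [³H]DTG and (+)-SKF10,047 to mask σ1 sites, in 50 mM Tris-HCl pH 8.0. DTG defined nonspecific binding. Samples were filtered on PEI-presoaked glass-fibre filters, washed and counted by liquid scintillation; Ki was calculated.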
(Loss of bound radioactivity is the signal in a displacement assay; it reports binding, not function.)

Experiment [3] relates to PC-3. Nature of the experiment: Antiproliferative activity against human PC3 cells after 24 hrs by MTT assay. The following applies: PC-3, 24 h. The format is functional, cell-based. An outline of the steps: as §1
Experiment [4] has as its target T1, Histone deacetylase (Homo sapiens) (UniProt Q13547+O15379+Q9UBN7+Q92769+Q9UQL6+Q8WUI4+Q9BY41+Q96DB2+P56524+Q9UKV0+Q969S8). The following applies: HeLa, 1.5 mM.
The target of experiment [5] is Sigma non-opioid intracellular receptor 1 (Cavia porcellus, UniProt Q60492). The experiment is described as follows: Displacement of [3H]-(+)-pentazocine from sigma 1 receptor in guinea pig brain membrane after 150 mins by liquid scintillation counting. It is filed as cell membranes. An outline of the steps: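 Guinea pig membranes were incubated to equilibrium, 150 min at 37 °C, with 3 nM [³H]-(+)-pentazocine (45 Ci/mmol) and increasing levels of displacer in 50 mM Tris-HCl pH 7.4. Haloperidol defined nonspecific binding. Samples were filtered on PEI-presoaked glass-fibre filters, washed with ice-cold buffer and counted by liquid scintillation; Ki was calculated.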

Experiment [6] concerns PC-3. Nature of the experiment: Antiproliferative activity against human PC3 cells after 72 hrs by MTT assay. The following applies: PC-3, 72 h. It is filed as functional, cell-based. The procedure, abridged: as §1
Experiment [7] concerns PC-3. The experiment is described as follows: Antiproliferative activity against human PC3 cells after 48 hrs by MTT assay. It is filed as functional, cell-based. The following applies: PC-3, 48 h. An outline of the steps: as §1
Experiment [8] has as its target T1, Histone deacetylase (Homo sapiens). The experiment is described as follows: Inhibition of HDAC in human PC3 cells at 10 uM after 10 mins by fluorometric assay. It is filed as cell-based. The following applies: PC-3. An outline of the steps:
(§2)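 LNCaP or PC3 cells were seeded at 3 × 10⁵ per dish, left overnight, then treated in medium for 1 h (and 24 h). Cells were PBS-washed and lysed, and nuclear protein was extracted with the NE-PER kit. Extracts received assay buffer only plus Fluor de Lys substrate, 10 min at 25–37 °C, then developer. Fluorescence was read at ex 360/em 460 nm relative to DMSO-treated control, in triplicate.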

Experiment [9] concerns PC-3. Nature of the experiment: Antiproliferative activity against human PC3 cells after 96 hrs by MTT assay. It is filed as functional, cell-based. The following applies: PC-3, 96 h. An outline of the steps:
as §1

The target of experiment [10] is T1, Histone deacetylase (Homo sapiens). The experiment is described as follows: Inhibition of HDAC in human HeLa cells at 10 uM after 10 mins by fluorometric assay. It is filed as cell-based. An outline of the steps: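 The HDAC fluorescent activity kit was used with supplied HeLa extract. Test agent was added in assay buffer, with trichostatin A (1 µM listed) as full-inhibition control. The reaction was started with acetyl-lysine Fluor de Lys substrate at 25–37 °C and stopped after 10 min with developer, then held 10–15 min at room temperature. Fluorescence was read at ex 360/em 460 nm. Percent inhibition was taken against the uninhibited reaction, in triplicate.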

Experiment [11] has as its system LNCaP. Nature of the experiment: Antiproliferative activity against human LNCAP cells after 96 hrs by MTT assay. It is filed as functional, cell-based. An outline of the steps:
as §1

In experiment [12] the test system is LNCaP. Nature of the experiment: Antiproliferative activity against human LNCAP cells after 48 hrs by MTT assay. The format is functional, cell-based. An outline of the steps: as §1
Experiment [13] deals with PC-3. The experiment is described as follows: Antiproliferative activity against human PC3 cells at 10 to 25 uM after 24 hrs by MTT assay. It is filed as functional. An outline of the steps: (§3)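 Percent growth was scored against vehicle-treated control (0.1% DMSO, 1:1000 dilution of DMSO stock) using the MTT assay. LNCaP cells were in supplemented RPMI 1640 with HEPES, pyruvate and glucose; PC3 cells were in RPMI 1640 with 10% FBS. Cells were seeded at 4 × 10⁴ per well and exposed 24, 48, 72 or 96 h. MTT was added for 4 h, the formazan dissolved in DMSO, and A570 read; n = 4.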

Experiment [14] deals with LNCaP. Nature of the experiment: Antiproliferative activity against human LNCAP cells at 10 uM after 96 hrs by MTT assay. The format is functional, cell-based. An outline of the steps: as §3
The target of experiment [15] is T1, Histone deacetylase (Homo sapiens). The experiment is described as follows: Inhibition of HDAC in human LNCAP cells at 10 uM after 10 mins by fluorometric assay. The format is cell-based. The procedure, abridged: as §2
In experiment [16] the test system is LNCaP. The experiment is described as follows: Antiproliferative activity against human LNCAP cells after 72 hrs by MTT assay. The format is functional, cell-based. An outline of the steps:
as §1

For experiment [17], the system named is LNCaP. Nature of the experiment: Antiproliferative activity against human LNCAP cells at 10 to 25 uM after 24 hrs by MTT assay. The format is functional. The procedure, abridged:
as §3

For a further experiment, the target named is D(3) dopamine receptor (Rattus norvegicus, UniProt P19020). The experiment is described as follows: Displacement radioligand form dopamine D3 receptor in rat olfactory tubercle by liquid scintillation counting. The format is tissue-based.
A further experiment addresses D(2) dopamine receptor (Rattus norvegicus, UniProt P61169). The experiment is described as follows: Displacement radioligand form dopamine D2 receptor in rat striatum by liquid scintillation counting. It is filed as tissue-based.
Experiment [18] relates to PC-3. The experiment is described as follows: Antiproliferative activity against human PC3 cells at 10 uM after 96 hrs by MTT assay. The format is functional, cell-based. An outline of the steps: as §3

SMILES strings stand for the structures. Several values for one entry are separate records, joined by “and”; a condition that tells them apart may be missing. Equal values may be shown once. Activity calls are given as the source filed them. No cut-off for these calls is given here.

Chain of D(3) dopamine receptor (P19020 whole entry): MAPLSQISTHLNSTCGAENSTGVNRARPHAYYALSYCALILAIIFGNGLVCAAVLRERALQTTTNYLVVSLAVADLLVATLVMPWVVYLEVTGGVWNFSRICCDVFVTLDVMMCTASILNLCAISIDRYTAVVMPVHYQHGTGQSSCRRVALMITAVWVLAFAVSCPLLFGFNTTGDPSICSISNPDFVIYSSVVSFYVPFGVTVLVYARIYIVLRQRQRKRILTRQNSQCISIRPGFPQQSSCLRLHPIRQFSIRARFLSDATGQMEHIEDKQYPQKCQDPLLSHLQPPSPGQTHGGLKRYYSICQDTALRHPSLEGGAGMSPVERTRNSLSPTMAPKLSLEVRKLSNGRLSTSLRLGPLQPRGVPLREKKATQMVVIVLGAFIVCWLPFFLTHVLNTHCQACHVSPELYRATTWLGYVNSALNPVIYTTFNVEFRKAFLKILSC
Chain of Sigma non-opioid intracellular receptor 1 (Q60492 whole entry): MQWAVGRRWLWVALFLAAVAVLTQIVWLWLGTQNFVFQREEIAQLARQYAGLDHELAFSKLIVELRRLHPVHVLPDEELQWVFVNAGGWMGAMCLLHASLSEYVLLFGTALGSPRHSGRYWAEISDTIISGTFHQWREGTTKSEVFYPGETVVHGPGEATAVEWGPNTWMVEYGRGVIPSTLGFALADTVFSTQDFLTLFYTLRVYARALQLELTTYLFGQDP
Chain of D(2) dopamine receptor (P61169 whole entry): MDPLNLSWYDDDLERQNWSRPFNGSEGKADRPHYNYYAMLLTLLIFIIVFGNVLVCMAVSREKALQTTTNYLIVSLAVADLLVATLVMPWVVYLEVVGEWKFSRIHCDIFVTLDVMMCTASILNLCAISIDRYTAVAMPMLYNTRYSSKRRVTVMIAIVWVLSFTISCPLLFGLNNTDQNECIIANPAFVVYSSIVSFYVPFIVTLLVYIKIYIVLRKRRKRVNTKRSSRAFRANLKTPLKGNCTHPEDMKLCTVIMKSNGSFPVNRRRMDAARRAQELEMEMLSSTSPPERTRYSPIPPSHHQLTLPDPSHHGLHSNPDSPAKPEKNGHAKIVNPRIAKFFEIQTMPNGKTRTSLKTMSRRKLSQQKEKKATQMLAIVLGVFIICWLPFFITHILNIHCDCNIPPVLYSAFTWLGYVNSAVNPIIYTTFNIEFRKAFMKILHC

Usually IC50 stands for the midpoint of a concentration-inhibition curve. Low readings indicate inhibition by little substance, high ones a need for much substance. What is called Ki is the equilibrium dissociation constant of an inhibitor or competing ligand from its target. The low end stands for tighter binding, the high end for weaker binding. By inhibition is commonly meant the change of the read-out against control, counted positive when it falls. Turning to `O=C(O)CCCc1ccccc1`, the values for the IC50 in the experiment with LNCaP [1] and in the experiment with PC-3 [3] were 2320 µM and 2270 µM, respectively. Besides, the Ki in experiment [2] and in experiment [5] was more than 10 µM each time. Besides, the inhibition in experiment [4] is 60%.

For the molecule `O=C(CCCc1ccccc1)OC(CCCN1CCC(O)(c2ccc(Cl)cc2)CC1)c1ccc(F)cc1` (racemic), the IC50 in the experiment with PC-3 [6] was 7.8 µM; with PC-3 [7] it was 11 µM; in the experiment on LNCaP [1], 10.9 µM; in the experiment on PC-3 [3] it was 12.9 µM; in the experiment on PC-3 [9], 6.78 µM; in the experiment with LNCaP [11] it was 6.65 µM. Also, the results for the IC50 with LNCaP [12] and in the experiment with LNCaP [16] were 8.83 µM and 8.13 µM, respectively. Moreover, the inhibition entry in experiment [8], in experiment [10] and in experiment [15] was “inactive” throughout. Moreover, the Ki in experiment [2] was 0.105 µM; in experiment [5], 0.162 µM; on D(3) dopamine receptor it was more than 5 µM; at D(2) dopamine receptor, more than 5 µM. Besides, the Activity is 10% in the experiment with PC-3 [13]; 45% and 40% and 20% with LNCaP [17]. Also, the result in the experiment with LNCaP [14] and with PC-3 [18] was Active.

`O=C(CCCN1CCC(O)(c2ccc(Cl)cc2)CC1)c1ccc(F)cc1` [HALOPERIDOL] gave a Ki in experiment [2] of 0.016 µM.

With `OC(CCCN1CCC(O)(c2ccc(Cl)cc2)CC1)c1ccc(F)cc1` (centres undefined) [HYDROXYHALOPERIDOL], the IC50 in the experiment on LNCaP [1] is 177 µM; in the experiment with PC-3 [3], 208 µM. In addition, the values for the Ki (in [2]; on D(3) dopamine receptor) were 0.00098 µM and 1.1 µM, respectively.

The record behind these values is ChEMBL document CHEMBL1649346, “Antiproliferative activity of phenylbutyrate ester of haloperidol metabolite II [(±)-MRJF4] in prostate cancer cells” (Eur J Med Chem, 2011).
